Laboratory results reported in ChEMBL document CHEMBL4613300, “Pharmacophore-Based Virtual Screening for Identification of Negative Modulators of GLI1 as Potential Anticancer Agents” (ACS Med Chem Lett, 2020).
Activity calls are given as the source filed them. The rule behind the calls is not given here.

Assays:
[1] = target: T1, Zinc finger protein GLI1 (Homo sapiens) (UniProt P08151); test: Inhibition of GLI1 transcriptional activity in human A375 cells assessed as downregulation of GLI2 mRNA expression at 5 uM incubated for 48 hrs by qPCR analysis; type: cell-based; conditions: A-375
T1 sequence (whole entry): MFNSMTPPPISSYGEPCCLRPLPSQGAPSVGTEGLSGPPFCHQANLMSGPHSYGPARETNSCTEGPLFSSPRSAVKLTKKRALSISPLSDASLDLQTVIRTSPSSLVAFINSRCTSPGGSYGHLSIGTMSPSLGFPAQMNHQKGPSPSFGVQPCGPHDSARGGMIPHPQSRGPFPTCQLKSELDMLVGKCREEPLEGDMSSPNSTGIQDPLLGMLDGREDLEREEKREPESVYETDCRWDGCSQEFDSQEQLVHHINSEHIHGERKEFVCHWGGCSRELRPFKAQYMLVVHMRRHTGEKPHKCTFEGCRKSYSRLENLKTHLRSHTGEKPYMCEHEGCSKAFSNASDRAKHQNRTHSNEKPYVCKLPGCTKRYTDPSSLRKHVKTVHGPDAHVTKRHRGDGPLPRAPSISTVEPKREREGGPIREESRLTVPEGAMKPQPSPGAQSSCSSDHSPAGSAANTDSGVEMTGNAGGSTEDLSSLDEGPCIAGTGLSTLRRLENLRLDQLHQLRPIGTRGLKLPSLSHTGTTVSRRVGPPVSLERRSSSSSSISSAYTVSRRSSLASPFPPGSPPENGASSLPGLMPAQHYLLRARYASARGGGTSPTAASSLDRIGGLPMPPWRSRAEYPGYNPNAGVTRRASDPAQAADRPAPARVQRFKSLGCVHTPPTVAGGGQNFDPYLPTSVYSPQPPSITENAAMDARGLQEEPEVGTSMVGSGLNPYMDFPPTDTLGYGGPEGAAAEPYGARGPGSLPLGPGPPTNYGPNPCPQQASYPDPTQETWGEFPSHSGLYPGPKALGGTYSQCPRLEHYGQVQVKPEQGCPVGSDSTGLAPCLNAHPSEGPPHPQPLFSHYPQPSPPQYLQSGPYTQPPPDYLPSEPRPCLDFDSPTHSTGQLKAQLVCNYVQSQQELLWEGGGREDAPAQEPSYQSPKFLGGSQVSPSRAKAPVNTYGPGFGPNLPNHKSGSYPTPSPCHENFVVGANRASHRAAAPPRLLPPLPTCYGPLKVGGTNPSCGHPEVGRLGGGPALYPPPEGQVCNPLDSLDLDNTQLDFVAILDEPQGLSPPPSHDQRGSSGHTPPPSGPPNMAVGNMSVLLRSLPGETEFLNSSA
Summary of the method: (§1)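 A375 cells treated with compound (5 μM) or DMSO for 48 h. mRNA measured by qPCR as gene/(mean of HPRT and EIF2α) ratio, DMSO control set to 1. Mean ± SD.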

[2] = system: A-375; test: Antiproliferative activity against human A375 cells transfected with lentivrus-encoding shRNA against GLI1 assessed as reduction in cell viability incubated for 72 hrs by trypan blue or crystal violet staining based assay; type: functional
Summary of the method: (§2)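 A375 melanoma cells transduced with control lentivirus (LV-c), LV-shGLI1 or LV-shGLI2, with knockdown checked by Western blot (HSP90 loading control). Cells treated with DMSO or compound at the indicated doses for 72 h, then viability read. Values are mean ± SD of at least three independent experiments.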

[3] = target: T1, Zinc finger protein GLI1 (Homo sapiens); test: Inhibition of GLI1 transcriptional activity in human A375 cells assessed as downregulation of HIP1 mRNA expression at 5 uM incubated for 48 hrs by qPCR analysis; type: cell-based; conditions: A-375; summary of the method: as §1
[4] = system: A-375; test: Antiproliferative activity against human A375 cells assessed as reduction in cell viability incubated for 72 hrs by trypan blue or crystal violet staining based assay; type: functional; conditions: Homo sapiens, A-375, 72 h; read-out: IC50
[5] = target: T1, Zinc finger protein GLI1 (Homo sapiens); test: Inhibition of GLI1 transcriptional activity in human A375 cells assessed as downregulation of PTCH1 mRNA expression at 5 uM incubated for 48 hrs by qPCR analysis; type: cell-based; conditions: A-375; summary of the method: as §1
[6] = system: A-375; test: Antiproliferative activity against human A375 cells transfected with lentivrus-encoding shRNA against GLI2 assessed as reduction in cell viability incubated for 72 hrs by trypan blue or crystal violet staining based assay; type: functional; summary of the method: as §2
[7] = target: T2, Zinc finger protein GLI1 (Mus musculus) (UniProt P47806); test: Inhibition of GLI1 transcriptional activity in HH-responsive mouse NIH3T3 cells assessed as reduction in SAG-induced luciferase activity at 5 uM incubated for 48 hrs by luciferase reporter gene assay relative to control; type: cell-based
T2 sequence (whole entry): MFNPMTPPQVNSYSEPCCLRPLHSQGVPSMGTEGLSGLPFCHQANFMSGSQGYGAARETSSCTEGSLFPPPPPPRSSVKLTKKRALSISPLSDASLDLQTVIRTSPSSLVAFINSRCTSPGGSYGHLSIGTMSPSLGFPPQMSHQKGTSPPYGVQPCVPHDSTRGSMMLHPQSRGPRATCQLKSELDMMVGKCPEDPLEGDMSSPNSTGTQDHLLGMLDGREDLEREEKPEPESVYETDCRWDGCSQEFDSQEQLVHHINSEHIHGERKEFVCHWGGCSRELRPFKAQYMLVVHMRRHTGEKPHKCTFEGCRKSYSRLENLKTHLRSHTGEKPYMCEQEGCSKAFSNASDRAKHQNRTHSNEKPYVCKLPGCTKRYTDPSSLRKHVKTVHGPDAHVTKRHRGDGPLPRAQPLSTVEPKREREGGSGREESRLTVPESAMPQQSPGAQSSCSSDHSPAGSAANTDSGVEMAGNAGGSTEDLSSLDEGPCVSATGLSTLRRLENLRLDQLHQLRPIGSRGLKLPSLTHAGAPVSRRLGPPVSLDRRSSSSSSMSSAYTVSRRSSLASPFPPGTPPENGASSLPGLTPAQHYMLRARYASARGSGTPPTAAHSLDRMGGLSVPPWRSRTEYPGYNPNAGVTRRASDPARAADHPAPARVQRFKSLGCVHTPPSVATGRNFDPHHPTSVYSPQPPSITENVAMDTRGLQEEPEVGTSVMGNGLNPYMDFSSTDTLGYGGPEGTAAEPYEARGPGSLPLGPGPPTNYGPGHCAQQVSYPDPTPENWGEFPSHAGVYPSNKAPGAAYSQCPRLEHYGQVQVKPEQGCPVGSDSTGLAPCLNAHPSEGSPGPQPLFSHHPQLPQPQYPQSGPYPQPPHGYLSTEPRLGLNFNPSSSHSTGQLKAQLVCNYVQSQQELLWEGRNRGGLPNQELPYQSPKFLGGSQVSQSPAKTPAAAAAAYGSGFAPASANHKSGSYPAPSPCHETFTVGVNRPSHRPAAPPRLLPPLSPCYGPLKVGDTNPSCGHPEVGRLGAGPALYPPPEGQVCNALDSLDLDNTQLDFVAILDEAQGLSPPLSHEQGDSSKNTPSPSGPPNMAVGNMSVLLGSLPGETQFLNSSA
Summary of the method: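 HH-responsive NIH3T3 cells carrying a GLI-dependent firefly luciferase reporter with renilla control, treated 48 h with 100 nM SAG plus compound (5 μM). Firefly/renilla ratio normalised to SAG-only cells set at 100%, reported as percent inhibition.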

[8] = target: T2, Zinc finger protein GLI1 (Mus musculus); test: Inhibition of GLI1 transcriptional activity in HH-responsive mouse NIH3T3 cells assessed as reduction in GLI1 protein expression at 5 uM incubated for 48 hrs in presence of SAG by Western blot analysis; type: cell-based
Summary of the method: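 Murine NIH3T3 cells given 100 nM SAG plus compound (5 μM) or DMSO for 48 h. Endogenous GLI1 protein measured by Western blot with HSP90 as loading control, band quantified against SAG-treated cells.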

[9] = target: T1, Zinc finger protein GLI1 (Homo sapiens); test: Inhibition of GLI1 transcriptional activity in human A375 cells assessed as downregulation of GLI1 mRNA expression at 5 uM incubated for 48 hrs by qPCR analysis; type: cell-based; conditions: A-375; summary of the method: as §1
[10] = system: MCF-10A; test: Cytotoxicity against human MCF10A cells assessed as reduction in cell viability incubated for 72 hrs by trypan blue or crystal violet staining based assay
[11] = target: T1, Zinc finger protein GLI1 (Homo sapiens); test: Inhibition of GLI1 transcriptional activity in human A375 cells assessed as downregulation of Cyclin D1 mRNA expression at 5 uM incubated for 48 hrs by qPCR analysis; type: cell-based; conditions: A-375; summary of the method: as §1
[12] = system: Daoy; test: Antiproliferative activity against human DaOY cells assessed as reduction in cell viability incubated for 72 hrs by trypan blue or crystal violet staining based assay; type: functional; conditions: Homo sapiens, Daoy, 72 h; read-out: IC50

inhibition [1]: Active | inhibition [3]: Active | IC50 [4]: 1200 nM | inhibition [5]: Active | inhibition [7]: 49% | inhibition [8]: Active | inhibition [9]: Active | inhibition [11]: Active
SMILES: O=C(NC1CCCc2ccccc21)c1cnn2c(C(F)(F)F)cc(-c3cccs3)nc12 (configuration not stated)
Activity [2]: inactive | Activity [6]: inactive | Activity [10]: Non-Toxic | IC50 [12]: 4400 nM
